Source: ChEMBL document CHEMBL1126160, “Synthesis and structure-activity relationships of 7-diazabicycloalkylquinolones, including danofloxacin, a new quinolone antibacterial agent for veterinary medicine” (J Med Chem, 1992)
≈ marks a conversion by molar mass, not a printed value.

Assays:
[1] = tested on: Pasteurella multocida; assay: In vitro antibacterial activity against aerobically grown Pasteurella multocida (59A006); format: functional
Procedure, shortened: (§1)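 Agar dilution MICs. Aerobic strains were tested on brain heart infusion agar and incubated aerobically at 37 °C for 18–20 h.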

[2] = tested on: Trueperella pyogenes; assay: In vitro antibacterial activity against anaerobically grown Actinomyces pyogenes (14D002); format: functional
Procedure, shortened: (§2)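 Agar dilution MICs. Anaerobic strains were tested on tryptose agar with 5% bovine blood and incubated 48 h at 39 °C in an anaerobe chamber under N2/CO2/H2 (80:10:10).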

[3] = Compound was evaluated for aqueous solubility at pH 7.2; details: buffer
[4] = tested on: Clostridium perfringens; assay: microbe, parasite or virus in culture; format: functional
[5] = tested on: Escherichia coli; assay: In vivo protective dose was evaluated against Escherichia coli (51A266) in mouse(sc); format: functional; details: read-out: PD50
Procedure, shortened: (§3)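 Female CF-1 mice (15 g), groups of 10, challenged ip with 0.5 mL bacterial suspension (P. multocida 59A006 or E. coli 51A266 at 3.0 × 10^8 cfu/mL; S. choleraesuis 58B010 at 8.5 × 10^2 cfu/mL). Drug given sc or po at 30 min, 4 h and 24 h after challenge; survival recorded at 96 h; PD50 by probit analysis.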

[6] = tested on: Salmonella enterica; assay: In vitro antibacterial activity against aerobically grown Salmonella choleraesuis (58B015); format: functional
[7] = tested on: Escherichia coli; assay: Escherichia coli DNA cleavage endpoint value which is the minimum amount required (in micro g/mL) to induce detectable cleavage of supercoiled pBR322 substrate to linear form (gyrase); format: functional; details: read-out: MIC
Procedure, shortened: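 DNA gyrase A and B subunits were purified from E. coli overproducers. About 2 units of holoenzyme were incubated with pBR322 in Tris-HCl pH 7.5 containing MgCl2, spermidine, DTT, 0.2 mM ATP, BSA and tRNA. Drug was added as 2-fold serial dilutions, and reactions ran for 60 min at 25 °C. Reactions were stopped with SDS and proteinase K, then run on agarose and stained with ethidium. The endpoint was the lowest concentration giving detectable linear DNA.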

[8] = In vitro antibacterial activity against Aerobically grown Pasteurella haemolytica (59B018); format: functional; details: Mannheimia haemolytica; procedure, shortened: as §1
[9] = tested on: Actinobacillus pleuropneumoniae; assay: In vitro antibacterial activity against anaerobically grown Actinobacillus pleuropneumoniae ([…]); format: functional; procedure, shortened: as §2
[10] = tested on: Pasteurella multocida; assay: In vivo protective dose was evaluated against Pasteurella multocida (59A006) in mouse(sc); format: functional; details: read-out: PD50; procedure, shortened: as §3
[11] = tested on: Escherichia coli; assay: In vitro antibacterial activity against aerobically grown Escherichia coli (51A538); format: functional; procedure, shortened: as §1
[12] = tested on: Staphylococcus aureus; assay: In vitro antibacterial activity against aerobically grown Staphylococcus aureus (54B004); format: functional; procedure, shortened: as §1
[13] = tested on: Bordetella bronchiseptica; assay: In vitro antibacterial activity against aerobically grown Bordetella bronchiseptica (73A009); format: functional; procedure, shortened: as §1
[14] = In vitro evaluation for antibacterial activity against anaerobically grown Treponema hyodysenteriae (94A007); format: functional; details: Brachyspira hyodysenteriae
[15] = tested on: Phocaeicola vulgatus; assay: In vitro antibacterial activity against anaerobically grown Bacteroides vulgatus (78D029); format: functional; procedure, shortened: as §2
[16] = tested on: Pasteurella multocida; assay: In vivo protective dose was evaluated Pasteurella multocida (59A006) in mouse(sc); format: functional; details: read-out: PD50; procedure, shortened: as §3
[17] = tested on: Pasteurella multocida; assay: In vitro antibacterial activity against Aerobically grown Pasteurella multocida (59A006); format: functional; procedure, shortened: as §1
[18] = tested on: Salmonella enterica; assay: In vitro antibacterial activity against Aerobically grown Salmonella choleraesuis (58B015); format: functional
[19] = tested on: Pasteurella multocida; assay: In vivo protective dose was evaluated against Pasteurella multocida (59A006) in mouse(po); format: functional; details: read-out: PD50; procedure, shortened: as §3
[20] = tested on: Escherichia coli; assay: In vivo protective dose was evaluated against Escherichia coli (51A266) in mouse(po); format: functional; details: read-out: PD50; procedure, shortened: as §3
[21] = tested on: Actinobacillus pleuropneumoniae; assay: Compound was evaluated for minimum effective dose against Actinobacillus pleuropneumonia, intramuscular dose administration; details: im, read-out: MED
[22] = tested on: Mannheimia haemolytica; assay: Compound was evaluated for minimum effective dose against Pasteurella haemolytica, intramuscular dose administration; format: functional; details: im, read-out: MED
Procedure, shortened: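 Calves acid-treated intratracheally with 0.6 mL 8% acetic acid at 24 h and 4 h before endotracheal challenge with 50 mL P. haemolytica B280PA (~5 × 10^8 cfu/mL). im dosing of 2.5% or 5% solution in sterile water, day 0 and day 1 (SID × 2). Clinical signs and temperature recorded days 0–5; lungs scored and cultured. MED = lowest dose giving significant (65%) reduction of lung pathology.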

Compound	MIC [1] [µg/mL]	MIC [2] [µg/mL]	MIC [4] [µg/mL]	ED50 [5] [mg/kg]	MIC [6] [µg/mL]	minimum concentration inducing gyrase-mediated DNA cleavage [7] [µg/mL]	MIC [8] [µg/mL]	MIC [9] [µg/mL]	ED50 [10] [mg/kg]	MIC [11] [µg/mL]	MIC [12] [µg/mL]	MIC [13] [µg/mL]	MIC [14] [µg/mL]	MIC [15] [µg/mL]	also measured
O=C(O)c1cn(C2CC2)c2cc(N3C[C@@H]4C[C@H]3CN4)c(F)cc2c1=O	0.2 (≈ 0.582 µM)	3.13 (≈ 9.12 µM)	0.1 (≈ 0.291 µM)	0.92	0.05 (≈ 0.146 µM)	0.39	0.2 (≈ 0.582 µM)	0.1 (≈ 0.291 µM)	0.2	0.1 (≈ 0.291 µM)	1.56 (≈ 4.54 µM)	> 1.56	1.56 (≈ 4.54 µM)	> 3.13	solubility [3]: 77 µg/mL (≈ 224 µM)
CCn1cc(C(=O)O)c(=O)c2cc(F)c(N3CCN4CCCC3C4)cc21 (stereo not drawn)	0.02 (≈ 0.0556 µM)	> 3.13	0.39 (≈ 1.09 µM)	1.36	0.2 (≈ 0.556 µM)	3.12	0.1 (≈ 0.278 µM)	0.05 (≈ 0.139 µM)	0.71	0.2 (≈ 0.556 µM)	0.39 (≈ 1.09 µM)	> 1.56	0.39 (≈ 1.09 µM)	3.13 (≈ 8.71 µM)	–
CN1C2CC[C@@H]1CCN(c1cc3c(cc1F)c(=O)c(C(=O)O)cn3C1CC1)C2	0.05 (≈ 0.13 µM)	3.13 (≈ 8.12 µM)	0.2 (≈ 0.519 µM)	–	0.39 (≈ 1.01 µM)	3.12	0.2 (≈ 0.519 µM)	0.2 (≈ 0.519 µM)	0.43	0.39 (≈ 1.01 µM)	0.39 (≈ 1.01 µM)	> 1.56	1.56 (≈ 4.05 µM)	3.13 (≈ 8.12 µM)	–
CN1C[C@H]2C[C@@H]1CN2c1cc2c(cc1F)c(=O)c(C(=O)O)cn2C1CC1	0.02 (≈ 0.056 µM)	3.13 (≈ 8.76 µM)	0.2 (≈ 0.56 µM)	–	0.1 (≈ 0.28 µM)	0.19	0.05 (≈ 0.14 µM)	0.05 (≈ 0.14 µM)	–	0.05 (≈ 0.14 µM)	0.39 (≈ 1.09 µM)	1.56 (≈ 4.37 µM)	1.56 (≈ 4.37 µM)	3.13 (≈ 8.76 µM)	ED50 [16]: 0.22 mg/kg
Cl.O.O=C(O)c1cn(C2CC2)c2cc(N3CCN4CCC3CC4)c(F)cc2c1=O	< 0.002	1.56	0.05	0.09	0.02	0.39	0.01	0.05	–	0.02	0.05	0.39	0.39	0.39	–
CCn1cc(C(=O)O)c(=O)c2cc(F)c(N3C[C@@H]4C[C@H]3CN4C)cc21	–	> 3.13	0.2 (≈ 0.579 µM)	1.45	–	3.12	0.39 (≈ 1.13 µM)	0.78 (≈ 2.26 µM)	1.35	0.2 (≈ 0.579 µM)	0.39 (≈ 1.13 µM)	1.56 (≈ 4.52 µM)	1.56 (≈ 4.52 µM)	> 3.13	MIC [17]: 0.1 µg/mL (≈ 0.29 µM); MIC [18]: 0.39 µg/mL (≈ 1.13 µM)
O=C(O)c1cn(C2CC2)c2cc(N3CCN4CCCC3C4)c(F)cc2c1=O (stereo not drawn)	0.002 (≈ 0.00538 µM)	3.13 (≈ 8.43 µM)	0.2 (≈ 0.538 µM)	0.31	0.05 (≈ 0.135 µM)	0.78	0.02 (≈ 0.0538 µM)	0.02 (≈ 0.0538 µM)	0.15	0.05 (≈ 0.135 µM)	0.1 (≈ 0.269 µM)	0.78 (≈ 2.1 µM)	0.2 (≈ 0.538 µM)	0.78 (≈ 2.1 µM)	–
CCn1cc(C(=O)O)c(=O)c2cc(F)c(N3CC[C@H]4CCC(C3)N4C)cc21	0.39 (≈ 1.04 µM)	> 3.13	1.56 (≈ 4.18 µM)	–	> 1.56	1.56	1.56 (≈ 4.18 µM)	0.78 (≈ 2.09 µM)	–	> 1.56	1.56 (≈ 4.18 µM)	> 1.56	> 3.13	> 3.13	ED50 [16]: 1.03 mg/kg
CN1C[C@@H]2C[C@H]1CN2c1cc2c(cc1F)c(=O)c(C(=O)O)cn2-c1ccc(F)cc1	0.02 (≈ 0.0486 µM)	3.13 (≈ 7.61 µM)	0.1 (≈ 0.243 µM)	0.94	0.2 (≈ 0.486 µM)	1.56	0.1 (≈ 0.243 µM)	0.1 (≈ 0.243 µM)	0.29	0.2 (≈ 0.486 µM)	0.2 (≈ 0.486 µM)	1.56 (≈ 3.79 µM)	0.78 (≈ 1.9 µM)	1.56 (≈ 3.79 µM)	–
CN1C[C@@H]2C[C@H]1CN2c1c(F)cc2c(=O)c(C(=O)O)cn(-c3ccc(F)cc3F)c2c1F	0.02 (≈ 0.0447 µM)	1.56 (≈ 3.49 µM)	0.39 (≈ 0.872 µM)	–	0.39 (≈ 0.872 µM)	0.78	0.1 (≈ 0.224 µM)	0.1 (≈ 0.224 µM)	–	0.2 (≈ 0.447 µM)	0.2 (≈ 0.447 µM)	> 1.56	> 3.13	1.56 (≈ 3.49 µM)	–
CN1[C@@H]2CC[C@H]1CN(c1c(F)cc3c(=O)c(C(=O)O)cn(C4CC4)c3c1F)C2	0.1 (≈ 0.257 µM)	1.56 (≈ 4.01 µM)	0.78 (≈ 2 µM)	–	0.39 (≈ 1 µM)	0.78	0.1 (≈ 0.257 µM)	0.39 (≈ 1 µM)	–	0.2 (≈ 0.514 µM)	0.39 (≈ 1 µM)	3.13 (≈ 8.04 µM)	0.78 (≈ 2 µM)	25 (≈ 64.2 µM)	–
O=C(O)c1cn(C2CC2)c2c(F)c(N3C[C@@H]4C[C@H]3CN4)c(F)cc2c1=O	0.005 (≈ 0.0138 µM)	0.39 (≈ 1.08 µM)	0.05 (≈ 0.138 µM)	–	0.01 (≈ 0.0277 µM)	0.09	0.005 (≈ 0.0138 µM)	< 0.005	–	0.01 (≈ 0.0277 µM)	0.39 (≈ 1.08 µM)	0.39 (≈ 1.08 µM)	1.56 (≈ 4.32 µM)	1.56 (≈ 4.32 µM)	–
CCn1cc(C(=O)O)c(=O)c2cc(F)c(N3CCNCC3)cc21 [NORFLOXACIN]	0.05 (≈ 0.157 µM)	12.5 (≈ 39.1 µM)	0.39 (≈ 1.22 µM)	0.46	0.1 (≈ 0.313 µM)	0.78	0.05 (≈ 0.157 µM)	< 0.05	5.54	0.1 (≈ 0.313 µM)	3.13 (≈ 9.8 µM)	6.25 (≈ 19.6 µM)	6.25 (≈ 19.6 µM)	25 (≈ 78.3 µM)	solubility [3]: 350 µg/mL (≈ 1100 µM); ED50 [19]: 0.63 mg/kg; ED50 [20]: 8.84 mg/kg
CN1[C@@H]2CC[C@H]1CN(c1cc3c(cc1F)c(=O)c(C(=O)O)cn3C1CC1)C2	0.05 (≈ 0.135 µM)	3.13 (≈ 8.43 µM)	0.1 (≈ 0.269 µM)	0.15	0.2 (≈ 0.538 µM)	0.78	0.1 (≈ 0.269 µM)	0.39 (≈ 1.05 µM)	0.37	0.1 (≈ 0.269 µM)	0.1 (≈ 0.269 µM)	1.56 (≈ 4.2 µM)	0.78 (≈ 2.1 µM)	1.56 (≈ 4.2 µM)	ED50 [19]: 0.98 mg/kg; minimal effective dose [21]: 0.3 mg/kg; ED50 [20]: 3.8 mg/kg; minimal effective dose [22]: 0.3 mg/kg
O=C(O)c1cn(-c2ccc(F)cc2F)c2c(F)c(N3C[C@@H]4C[C@H]3CN4)c(F)cc2c1=O	0.01 (≈ 0.0231 µM)	0.78 (≈ 1.8 µM)	0.2 (≈ 0.462 µM)	–	0.1 (≈ 0.231 µM)	0.78	0.05 (≈ 0.115 µM)	0.02 (≈ 0.0462 µM)	–	0.05 (≈ 0.115 µM)	0.39 (≈ 0.9 µM)	1.56 (≈ 3.6 µM)	3.13 (≈ 7.22 µM)	1.56 (≈ 3.6 µM)	–
CCn1cc(C(=O)O)c(=O)c2cc(F)c(N3CCN4CCC3CC4)c(F)c21.Cl.O	0.1	> 3.13	0.78	–	0.2	1.56	0.2	0.05	–	0.2	0.39	0.78	1.56	1.56	–
